target: Retinoid isomerohydrolase (Bos taurus, UniProt Q28175); assay: Inhibition of RPE65 in bovine retinal pigment epithelium microsomes assessed as decrease of 11-cis-retinol using trans-retinol measured after 1 hr by normal phase HPLC analysis; design: species or system Retina, Microsome; details: not given
Sequence (Q28175 whole entry): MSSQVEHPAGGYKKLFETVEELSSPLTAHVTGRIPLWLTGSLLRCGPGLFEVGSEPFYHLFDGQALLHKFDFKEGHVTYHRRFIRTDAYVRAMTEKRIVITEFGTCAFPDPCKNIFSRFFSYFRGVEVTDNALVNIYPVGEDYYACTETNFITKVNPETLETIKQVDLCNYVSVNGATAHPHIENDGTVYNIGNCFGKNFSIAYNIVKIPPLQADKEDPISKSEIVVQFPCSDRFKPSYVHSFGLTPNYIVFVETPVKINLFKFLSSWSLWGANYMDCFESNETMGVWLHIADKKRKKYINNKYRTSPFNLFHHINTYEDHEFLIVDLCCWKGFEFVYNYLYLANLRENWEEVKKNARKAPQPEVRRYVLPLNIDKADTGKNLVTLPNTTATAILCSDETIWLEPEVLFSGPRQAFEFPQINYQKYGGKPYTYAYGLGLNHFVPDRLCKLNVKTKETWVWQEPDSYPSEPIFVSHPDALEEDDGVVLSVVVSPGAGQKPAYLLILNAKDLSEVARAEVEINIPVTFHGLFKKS

| IC50 [nM] | Structure (SMILES) |
| --- | --- |
| 184 | CCCC(CCC)COc1cc(F)cc(C(O)CCN)c1 (racemic; 26) |
| 157 | CCCC(CCC)COc1ccc(F)c(C(O)CCN)c1 (racemic; 27) |
| 295 | CCCC(CCC)COc1cc(F)cc(C(O)CCN)c1 (racemic; 25) |
| 132 | CCCC(CCC)COc1ccc(F)c(C(O)CCN)c1 (racemic; 28) |
| 287 | CCCC(CCC)COc1cccc(C(O)CCN)c1F (racemic) |

system: not listed separately; assay: Drug distribution in wild type BL/6J mouse eyes measured at 380 nM, IP administered single dose per eye after 3 hrs by LC-MS/MS electrospray ionization fragmentation spectra method; format: ADME, tissue-based; details: in vivo, 0.38 µM
Outline: (§1)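 Eight-week-old BL/6J mice got one i.p. dose of 380 nmol in 50 μL DMSO and were sacrificed at 3 h, 1 day or 7 days. Both eyes were homogenized in acetonitrile, and the extract was dried and reconstituted in 50% methanol/water. Analysis was by C18 LC-MS/MS with ESI and a formic acid/acetonitrile gradient.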

| Drug uptake | Structure (SMILES) |
| --- | --- |
| 176 pmol | NCCC(O)c1cccc(OCC2CCC(F)(F)CC2)c1 (centres undefined) |
| Not Active | NCCC(O)c1ccc(F)c(OCC2CCCCC2)c1 (centres undefined) |
| Not Active | CCCC(CCC)COc1cc([C@H](O)CCN)ccc1F |

system: not listed separately; assay: Drug distribution in wild type BL/6J mouse eyes measured at 380 nM, IP administered single dose per eye after 7 days by LC-MS/MS electrospray ionization fragmentation spectra method; format: ADME, tissue-based; details: in vivo, 168 h, 0.38 µM, time 7 day
Outline: as §1, with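 “gradient. The transition monitored was water loss (−18 Da), or −47 Da for one analog.” for “gradient.”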

| Drug uptake [pmol] | Structure (SMILES) |
| --- | --- |
| 21 | NCCC(O)c1cccc(OCC2CCC(F)(F)CC2)c1 (centres undefined) |

— ChEMBL document CHEMBL5032497, “Rational Alteration of Pharmacokinetics of Chiral Fluorinated and Deuterated Derivatives of Emixustat for Retinal Therapy” (J Med Chem, 2021)
